# According to ChEMBL document CHEMBL2331121, “Design, synthesis, and pharmacological characterization of N- and O-substituted 5,6,7,8-tetrahydro-4H-isoxazolo[4,5-d]azepin-3-ol analogues: novel 5-HT(2A)/5-HT(2C) receptor agonists with pro-cognitive properties” (J Med Chem, 2013):
# Calls of active or inactive are those of the source. No cut-off for these calls is given here.
# How the values were obtained:
# [1] = target: T1, 5-hydroxytryptamine receptor 2C (Rattus norvegicus) (UniProt P08909); assay: Displacement of [125I]-N-(p-I-Bn)-THAZ from 5HT2C in rat cerebral cortex membrane at 300 uM after 1 hr by scintillation counting analysis; assay type: cell membranes
# T1 sequence (whole entry): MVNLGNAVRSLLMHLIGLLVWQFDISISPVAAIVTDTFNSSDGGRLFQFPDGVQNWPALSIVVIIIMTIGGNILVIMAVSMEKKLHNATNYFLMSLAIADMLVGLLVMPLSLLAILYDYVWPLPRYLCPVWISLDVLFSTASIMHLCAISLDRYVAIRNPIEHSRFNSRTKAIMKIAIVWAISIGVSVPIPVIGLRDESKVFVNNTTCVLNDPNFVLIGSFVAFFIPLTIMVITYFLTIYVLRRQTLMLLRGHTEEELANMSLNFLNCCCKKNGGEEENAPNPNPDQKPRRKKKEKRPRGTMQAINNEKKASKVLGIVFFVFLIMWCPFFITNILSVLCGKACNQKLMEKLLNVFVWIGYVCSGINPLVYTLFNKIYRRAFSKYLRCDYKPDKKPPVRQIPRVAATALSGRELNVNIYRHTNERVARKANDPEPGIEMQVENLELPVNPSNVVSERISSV
# [2] = target: T2, 5-hydroxytryptamine receptor 2C (Homo sapiens) (UniProt P28335); assay: Antagonist activity at human 5HT2C receptor expressed in HEK293 cells assessed as inhibition of 5HT-induced intracellular calcium release at 1 mM measured for 90 secs by fluorescence assay; assay type: functional, cell-based
# T2 sequence (whole entry): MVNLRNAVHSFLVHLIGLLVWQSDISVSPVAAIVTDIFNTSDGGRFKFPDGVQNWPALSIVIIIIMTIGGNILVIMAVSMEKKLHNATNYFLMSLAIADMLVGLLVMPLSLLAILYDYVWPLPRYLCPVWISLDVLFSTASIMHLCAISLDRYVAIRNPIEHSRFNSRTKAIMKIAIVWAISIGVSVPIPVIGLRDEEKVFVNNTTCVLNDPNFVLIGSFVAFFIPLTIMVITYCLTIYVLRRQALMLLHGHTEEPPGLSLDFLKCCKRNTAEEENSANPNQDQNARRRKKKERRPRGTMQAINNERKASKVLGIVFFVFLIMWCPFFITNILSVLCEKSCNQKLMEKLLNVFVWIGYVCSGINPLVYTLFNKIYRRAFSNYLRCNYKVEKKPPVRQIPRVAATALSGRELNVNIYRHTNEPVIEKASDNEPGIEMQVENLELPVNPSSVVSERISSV
# In short: (§1)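 Fluo-4/Ca²⁺ read-out in stable h5-HT2A or h5-HT2C HEK293 cells (HBSS/HEPES/probenecid buffer, pH 7.4). Antagonist was added after the dye-loading wash, then cells were challenged with an EC₇₅−EC₈₅ concentration of 5-HT. Emission at 525 nm was monitored up to 90 s after agonist addition. Duplicate, repeated in independent experiments.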
# [3] = target: T3, 5-hydroxytryptamine receptor 2A (Homo sapiens, UniProt P28223); assay: Antagonist activity at human 5HT2A receptor expressed in HEK293 cells assessed as inhibition of 5HT-induced intracellular calcium release at 1 mM measured for 90 secs by fluorescence assay; assay type: functional, cell-based; in short: as §1
# T3 sequence (P28223 whole entry): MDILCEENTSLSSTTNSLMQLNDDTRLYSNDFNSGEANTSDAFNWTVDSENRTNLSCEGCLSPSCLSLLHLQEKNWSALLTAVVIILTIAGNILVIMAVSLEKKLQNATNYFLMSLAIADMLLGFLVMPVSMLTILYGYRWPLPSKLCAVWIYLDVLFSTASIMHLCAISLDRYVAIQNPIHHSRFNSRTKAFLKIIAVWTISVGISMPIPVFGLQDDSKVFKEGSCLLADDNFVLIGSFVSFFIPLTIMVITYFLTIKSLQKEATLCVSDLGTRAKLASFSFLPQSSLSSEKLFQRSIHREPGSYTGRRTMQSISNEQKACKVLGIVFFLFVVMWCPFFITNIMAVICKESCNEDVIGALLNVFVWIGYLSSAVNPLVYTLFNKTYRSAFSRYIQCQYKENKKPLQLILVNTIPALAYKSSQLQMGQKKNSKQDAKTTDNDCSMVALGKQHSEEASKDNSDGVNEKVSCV
# [4] = target: T4, 5-hydroxytryptamine receptor 2C (Homo sapiens, UniProt P28335); assay: Displacement of [3H]mesulergine from human 5HT2C receptor expressed in tsA201 cell membranes after 1 hr by scintillation counting analysis
# T4 sequence (P28335 whole entry): T2 sequence (whole entry)
# [5] = target: T3, 5-hydroxytryptamine receptor 2A; assay: biochemical; assay type: cell-based, tsA201
# [6] = target: T2, 5-hydroxytryptamine receptor 2C (Homo sapiens); assay: Agonist activity at human 5HT2C receptor expressed in HEK293 cells assessed as induction of intracellular calcium release at 1 mM measured for 90 secs by fluorescence assay; assay type: functional, cell-based
# In short: (§2)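 Stable polyclonal h5-HT2A or h5-HT2C HEK293 cells plated on poly-D-lysine wells, loaded next day with Fluo-4/AM for 1 h at 37 °C. Buffer was HBSS with 20 mM HEPES, 1 mM CaCl₂, 1 mM MgCl₂, 2.5 mM probenecid, pH 7.4. Fluorescence read at 485/525 nm before and up to 90 s after agonist addition. Responses normalised to 5-HT on the same plate. Duplicate, 4−10 experiments.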
# [7] = target: T3, 5-hydroxytryptamine receptor 2A; assay: Agonist activity at human 5HT2A receptor expressed in HEK293 cells assessed as induction of intracellular calcium release at 1 mM measured for 90 secs by fluorescence assay; assay type: functional, cell-based; in short: as §2
# [8] = target: T4, 5-hydroxytryptamine receptor 2C; assay: Agonist activity at human 5HT2C receptor expressed in HEK293 cells assessed as induction of intracellular calcium release measured for 90 secs by fluorescence assay; assay type: functional, cell-based
# [9] = target: T3, 5-hydroxytryptamine receptor 2A; assay: Agonist activity at human 5HT2A receptor expressed in HEK293 cells assessed as induction of intracellular calcium release measured for 90 secs by fluorescence assay; assay type: functional, cell-based
# [10] = target: T1, 5-hydroxytryptamine receptor 2C (Rattus norvegicus); assay: Displacement of [125I]-N-(p-I-Bn)-THAZ from 5HT2C in rat cerebral cortex membrane up to 50 uM after 1 hr by scintillation counting analysis; assay type: cell membranes
# [11] = target: T1, 5-hydroxytryptamine receptor 2C (Rattus norvegicus); assay: Displacement of [125I]-N-(p-I-Bn)-THAZ from 5HT2C receptor in rat midbrain membrane after 1 hr by scintillation counting analysis; assay type: cell membranes
# [12] = target: T1, 5-hydroxytryptamine receptor 2C (Rattus norvegicus); assay: Displacement of [125I]-N-(p-I-Bn)-THAZ from 5HT2C receptor in rat hippocampal membrane after 1 hr by scintillation counting analysis; assay type: cell membranes; conditions: Hippocampus
# [13] = target: T1, 5-hydroxytryptamine receptor 2C (Rattus norvegicus); assay: Displacement of [125I]-N-(p-I-Bn)-THAZ from 5HT2C receptor in rat cerebellum membrane after 1 hr by scintillation counting analysis; assay type: cell membranes
# [14] = target: T2, 5-hydroxytryptamine receptor 2C (Homo sapiens); assay: Agonist activity at human 5HT2C receptor expressed in HEK293 cells assessed as accumulation of IP1 incubated for 1 hr at 37 degC followed by 15 mins at RT by TR-FRET assay relative to 5HT; assay type: functional, cell-based
# In short: (§3)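 Polyclonal HEK293 lines stably expressing human 5-HT2A (variant 1) or 5-HT2C (INI isoform), detached and suspended at 1 × 10⁷ cells/mL in HBSS with 20 mM HEPES, 1 mM CaCl₂, 1 mM MgCl₂, pH 7.4. Ligands in buffer with 40 mM LiCl. Incubated 1 h at 37 °C, then 15 min RT. IP1 read by HTRF 665/615 ratio. Triplicate, at least four times.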
# [15] = target: T3, 5-hydroxytryptamine receptor 2A; assay: Agonist activity at human 5HT2A receptor expressed in HEK293 cells assessed as accumulation of IP1 incubated for 1 hr at 37 degC followed by 15 mins at RT by TR-FRET assay relative to 5HT; assay type: functional, cell-based; in short: as §3
# [16] = target: T2, 5-hydroxytryptamine receptor 2C (Homo sapiens); assay: Agonist activity at human 5HT2C receptor expressed in HEK293 cells assessed as induction of intracellular calcium release by fluorescence assay relative to 5HT; assay type: functional, cell-based
# In short: (§4)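 Stable polyclonal 5-HT2A or 5-HT2C HEK293 cells seeded on poly-D-lysine plates (6 × 10⁴ cells/well). Next day loaded with Fluo-4/AM for 1 h at 37 °C in HBSS/20 mM HEPES/1 mM CaCl₂/1 mM MgCl₂/2.5 mM probenecid, pH 7.4. Fluorescence (485 ex/525 em) recorded before and up to 90 s after agonist. Response relative to 5-HT on the same plate. Duplicate, at least three times.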
# [17] = target: T3, 5-hydroxytryptamine receptor 2A; assay: Agonist activity at human 5HT2A receptor expressed in HEK293 cells assessed as induction of intracellular calcium release by fluorescence assay relative to 5HT; assay type: functional, cell-based; in short: as §4
# [18] = target: T3, 5-hydroxytryptamine receptor 2A; assay: Agonist activity at human 5HT2A receptor expressed in HEK293 cells assessed as accumulation of IP1 incubated for 1 hr at 37 degC followed by 15 mins at RT by TR-FRET assay; assay type: functional, cell-based
# [19] = target: T4, 5-hydroxytryptamine receptor 2C; assay: Agonist activity at human 5HT2C receptor expressed in HEK293 cells assessed as accumulation of IP1 incubated for 1 hr at 37 degC followed by 15 mins at RT by TR-FRET assay; assay type: functional, cell-based
structure (smiles),measurement,setting,value
NC[C@H](O)c1ccc(O)c(O)c1,Activity,[1],inactive
Oc1noc2c1CCNCC2,Activity,[2],inactive
same,Activity,[3],inactive
same,Ki,[4],> 300 µM
same,Ki,[5]; read-out: Ki,> 300 µM
same,Ki,[5]; read-out: pKi (converted),> 316 µM
same,Activity,[6],inactive
same,Activity,[7],inactive
same,EC50,"[8]; hek293, read-out: EC50",> 1000 µM
same,EC50,[8]; read-out: pEC50 (converted),> 1000 µM
same,EC50,"[9]; hek293, read-out: EC50",> 1000 µM
same,EC50,[9]; read-out: pEC50 (converted),> 1000 µM
CCn1oc2c(c1=O)CCN(C)CC2,Activity,[2],inactive
same,Activity,[3],inactive
same,Ki,[4],> 300 µM
same,Ki,[5]; read-out: Ki,> 300 µM
same,Ki,[5]; read-out: pKi (converted),> 316 µM
same,Activity,[6],inactive
same,Activity,[7],inactive
same,EC50,"[8]; hek293, read-out: EC50",> 1000 µM
same,EC50,[8]; read-out: pEC50 (converted),> 1000 µM
same,EC50,"[9]; hek293, read-out: EC50",> 1000 µM
same,EC50,[9]; read-out: pEC50 (converted),> 1000 µM
CN1CCN2c3ccccc3Cc3ccccc3C2C1 (centres undefined),Activity,[10],inactive
same,Activity,[11],inactive
same,Activity,[12],inactive
same,Activity,[13],inactive
NCCCC(=O)O,Activity,[1],inactive
NCCc1c[nH]c2ccc(O)cc12,Activity,[10],inactive
same,Activity,[11],inactive
same,Activity,[12],inactive
same,Activity,[13],inactive
Clc1cncc(N2CCNCC2)n1 [MK-212],Emax,[14],93%
same,Emax,[15],101%
same,Emax,[16],93%
same,Emax,[17],97%
same,Ki,[4],3.4 µM
same,Ki,[5]; read-out: Ki,21 µM
same,EC50,[18],1.2 µM
same,EC50,[19],0.16 µM
same,EC50,[8]; read-out: EC50,0.028 µM
same,EC50,[9]; read-out: EC50,0.42 µM
CCn1oc2c(c1=O)CNCC2,Activity,[2],inactive
same,Activity,[3],inactive
same,Activity,[6],inactive
same,Activity,[7],inactive
same,EC50,"[8]; hek293, read-out: EC50",> 1000 µM
same,EC50,[8]; read-out: pEC50 (converted),> 1000 µM
same,EC50,"[9]; hek293, read-out: EC50",> 1000 µM
same,EC50,[9]; read-out: pEC50 (converted),> 1000 µM
Cn1c2c(c3ccccc31)CCNCC2 [PNU-22394],Emax,[14],97%
same,Emax,[15],98%
same,Emax,[16],101%
same,Emax,[17],102%
same,EC50,[18],0.21 µM
same,EC50,[19],0.12 µM
same,EC50,[8]; read-out: EC50,0.0077 µM
same,EC50,[9]; read-out: EC50,0.023 µM
NCCc1ccc(O)c(O)c1,Activity,[1],inactive
C[C@H](N)Cn1ccc2cc(F)c(Cl)cc21,Emax,[16],111%
same,Emax,[17],117%
same,EC50,[8]; read-out: EC50,0.0047 µM
same,EC50,[9]; read-out: EC50,0.027 µM
CCOc1noc2c1CCNCC2,Emax,[16],67%
same,Emax,[17],42%
same,Ki,[4],100 µM
same,Ki,[5]; read-out: Ki,100 µM
same,EC50,[8]; read-out: EC50,3 µM
same,EC50,[9]; read-out: EC50,7.9 µM
N[C@@H](CCC(=O)O)C(=O)O,Activity,[1],inactive
O=C1Nc2cc(Cl)c(Cl)cc2N2CCNCC12 (centres undefined),Emax,[16],95%
same,Emax,[17],110%
same,EC50,[8]; read-out: EC50,0.0073 µM
same,EC50,[9]; read-out: EC50,0.012 µM
